Like-named read-outs stand apart in the source and are kept apart here. Where a SMILES comes first, the peptide text is derived from it. [ ]: non-standard residue; d: D form. The star is where a group is joined. Dmt = Cc1cc(O)cc(C)c1C[C@H](N)C(=O)O; Tic = O=C(O)[C@@H]1Cc2ccccc2CN1; NHBn = c1ccc(CN*)cc1
Tests used:
δ-opioid receptor [1] = biological target: T1, δ-opioid receptor (Mus musculus, UniProt P32300); details: ref Balboni et al.[5], cited from earlier work
μ-opioid receptor [2] = biological target: T2, μ-opioid receptor (Cavia porcellus, UniProt P97266); details: read-out: GPI IC50; μ agonism; ref Balboni et al.[5]; cited from earlier work
δ-opioid receptors = δ-opioid receptors (Rattus norvegicus, UniProt P33533); details: ref Balboni et al.[5], cited from earlier work; for Ki: read-out: Receptor affinity Ki^δ, reference compounds
μ-opioid receptors = μ-opioid receptors (Rattus norvegicus, UniProt P33535); details: read-out: Receptor affinity Ki^μ; reference compounds; ref Balboni et al.[5]; cited from earlier work
mice [3] = assay: Tail-flick test after icv injection; assay type: in vivo, Swiss-Webster mice
Summary of the method: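 Radiant heat on the dorsal tail surface of male Swiss-Webster mice (20–25 g), with latency to tail removal timed. Baseline 2–3 sec, cutoff 8 sec. Readings start 10 min after icv test compound (5 μL saline at bregma) and repeat every 10 min.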

mice [4] = assay: Behavioural observation after icv injection; assay type: in vivo
[5] = Enzymatic degradation in brain homogenate; assay type: in vitro ADME; details: 2 h, preliminary
mice [6] = assay: Hot-plate test after icv injection; assay type: in vivo, Swiss-Webster mice
Summary of the method: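 Male Swiss-Webster mice (20–25 g); test compound in saline, 5 μL icv at bregma (needle 2.3–3 mm deep), placement checked after sacrifice. Latency to jump, lick or shake hind paws on a 55 °C plate at 10 min post-injection, then every 10 min; baseline 5–10 sec, cutoff 30 sec.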

[7] = Enzymatic degradation in plasma; assay type: in vitro ADME; details: 4 h, preliminary
μ-opioid receptor [8] = biological target: T2, μ-opioid receptor; assay: Electrically stimulated guinea-pig ileum; parameters: species or system guinea pigs
δ-opioid receptor [9] = biological target: T1, δ-opioid receptor; assay: Electrically stimulated mouse vas deferens; details: MVD
[10] = 10 μg/mouse icv, sc naltrindole 3 mg/kg, naloxone 10 mg/kg 20 min before

T1 sequence (P32300 whole entry): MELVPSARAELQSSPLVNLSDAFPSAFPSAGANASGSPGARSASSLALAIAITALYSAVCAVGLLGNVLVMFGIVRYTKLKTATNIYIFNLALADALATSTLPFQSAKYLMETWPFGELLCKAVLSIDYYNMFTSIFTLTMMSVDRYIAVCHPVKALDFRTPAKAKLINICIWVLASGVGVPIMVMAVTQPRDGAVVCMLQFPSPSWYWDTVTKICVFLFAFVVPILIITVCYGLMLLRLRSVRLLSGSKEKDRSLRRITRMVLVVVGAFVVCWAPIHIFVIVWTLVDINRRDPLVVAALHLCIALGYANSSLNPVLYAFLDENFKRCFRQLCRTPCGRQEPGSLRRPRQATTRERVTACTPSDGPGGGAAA
T2 sequence (P97266 whole entry, looked up): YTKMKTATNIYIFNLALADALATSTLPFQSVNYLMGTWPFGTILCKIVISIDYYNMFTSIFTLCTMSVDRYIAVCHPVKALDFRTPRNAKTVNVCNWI
Sequence of δ-opioid receptors (P33533 whole entry): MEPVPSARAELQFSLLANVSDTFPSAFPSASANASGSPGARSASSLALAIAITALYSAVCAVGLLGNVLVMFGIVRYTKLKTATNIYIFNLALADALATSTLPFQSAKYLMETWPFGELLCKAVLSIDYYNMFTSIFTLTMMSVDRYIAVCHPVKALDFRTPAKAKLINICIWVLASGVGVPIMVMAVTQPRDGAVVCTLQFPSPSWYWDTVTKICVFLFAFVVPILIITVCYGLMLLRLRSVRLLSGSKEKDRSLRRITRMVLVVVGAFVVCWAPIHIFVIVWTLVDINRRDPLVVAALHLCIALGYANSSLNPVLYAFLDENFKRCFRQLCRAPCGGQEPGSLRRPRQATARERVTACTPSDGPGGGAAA
Sequence of μ-opioid receptors (P33535 whole entry): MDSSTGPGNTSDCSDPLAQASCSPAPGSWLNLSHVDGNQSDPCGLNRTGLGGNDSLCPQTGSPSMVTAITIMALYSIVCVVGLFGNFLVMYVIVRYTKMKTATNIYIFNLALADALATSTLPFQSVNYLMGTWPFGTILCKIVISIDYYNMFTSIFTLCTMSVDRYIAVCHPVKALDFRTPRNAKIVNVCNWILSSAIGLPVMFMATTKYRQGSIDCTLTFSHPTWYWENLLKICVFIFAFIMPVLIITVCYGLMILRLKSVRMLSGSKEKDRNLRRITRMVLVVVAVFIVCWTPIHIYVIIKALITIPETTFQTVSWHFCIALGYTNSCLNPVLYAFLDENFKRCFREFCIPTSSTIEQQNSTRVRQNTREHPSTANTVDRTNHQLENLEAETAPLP

H-Dmt-Tic-Gly-NH-Ph [Compound 1]
IC50 (δ-opioid receptor [1]; read-out: MVD IC50, δ agonism): 3.02 nM | IC50 (μ-opioid receptor [2]): 2.57 nM | Ki (δ-opioid receptors): 0.042 nM | Selectivity Ki^μ/Ki^δ (δ-opioid receptors): 4 | Ki (μ-opioid receptors): 0.16 nM

Cc1cc(O)cc(C)c1C[C@H](N)C(=O)N1Cc2ccccc2C[C@H]1C(=O)N[C@@H](CC(=O)O)c1nc2ccccc2n1C [Compound 10, H-Dmt-Tic-NH-(S)CH(CH2-COOH)-Bid(N^1-Me)]
Reversal of analgesia by naltrindole and naloxone, tail-flick test (mice [3]; [10]): reversed | Analgesic effect, tail-flick test (mice [3]; icv injection, mice, Figure 1): dose dependent analgesic effect | Convulsions (mice [4]; highest doses): convulsions | Behavioural effects in mice (mice [4]; same dose): sedated, quiet, easily handled, and moving slowly if at all | Stability to enzymic degradation [5]: fully stable | Reversal of analgesia by naltrindole and naloxone, hot-plate test (mice [6]; [10]): not in the hot-plate test | Analgesic effect, hot-plate test (mice [6]; icv injection, mice, Figure 1): dose dependent analgesic effect | Stability to enzymic degradation [7]: fully stable | μ agonism relative to 4 (μ-opioid receptor [8]; GPI): 1.7 fold

Cc1cc(O)cc(C)c1C[C@H](N)C(=O)N1Cc2ccccc2C[C@H]1C(=O)N[C@@H](CC(=O)O)C(=O)NCc1ccccc1 [Compound 13, H-Dmt-Tic-Asp-NH-Bzl] (H-[Dmt]-[Tic]-Asp-NHBn)
δ antagonist activity, lower than 2 (δ-opioid receptor [9]): 5 fold

H-Dmt-Tic-Gly-NH-Bzl [Compound 2]
MVD pA2 (δ-opioid receptor [1]; δ antagonism): 9.25 | IC50 (μ-opioid receptor [2]): 2.69 nM | Ki (δ-opioid receptors): 0.031 nM | Selectivity Ki^μ/Ki^δ (δ-opioid receptors): 5 | Ki (μ-opioid receptors): 0.16 nM

Cc1cc(O)cc(C)c1C[C@H](N)C(=O)N1Cc2ccccc2C[C@H]1C(=O)N[C@H](CC(=O)O)c1nc2ccccc2n1C [Compound 11, H-Dmt-Tic-NH-(R)CH(CH2-COOH)-Bid(N^1-Me)]
IC50 (μ-opioid receptor [8]): > 10000 nM

Cc1cc(O)cc(C)c1C[C@H](N)C(=O)N1Cc2ccccc2C[C@H]1C(=O)N[C@@H](CC(=O)O)C(=O)N(C)c1ccccc1 [Compound 8, H-Dmt-Tic-Asp-N(Me)-Ph]
IC50 (μ-opioid receptor [8]): > 10000 nM

Cc1cc(O)cc(C)c1C[C@H](N)C(=O)N1Cc2ccccc2C[C@H]1C(=O)N[C@H](CC(=O)O)C(=O)N(C)c1ccccc1 [Compound 9, H-Dmt-Tic-D-Asp-N(Me)-Ph]
IC50 (μ-opioid receptor [8]): > 10000 nM

Reference: article PMC2812024 (Journal of medicinal chemistry, 2008)
